Data published in ChEMBL document CHEMBL1649139, “A novel gene, erm(41), confers inducible macrolide resistance to clinical isolates of Mycobacterium abscessus but is absent from Mycobacterium chelonae” (2009).
In brackets after ≈: the same amount, converted by molar mass.

Key:
Assay type in all cases: functional
[1] = system: Mycobacteroides abscessus; assay: Antimicrobial activity against Mycobacterium abscessus isolate MC879-2 at day 3 preincubated with 0.1 ug/ml for 3 days by broth microdilution method
[2] = system: Mycobacteroides abscessus; assay: Antimicrobial activity against Mycobacterium abscessus isolate MC879-2 at day 9 preincubated with 0.1 ug/ml for 3 days by broth microdilution method
[3] = system: Mycobacteroides abscessus; assay: Antimicrobial activity against Mycobacterium abscessus isolate MC879-2 at day 14 preincubated with 0.1 ug/ml for 3 days by broth microdilution method
[4] = system: Mycolicibacterium smegmatis; assay: Antimicrobial activity against Mycobacterium smegmatis transformed with erm allele Mycobacterium abscessus isolate MC720 by broth microdilution method
[5] = system: Mycolicibacterium smegmatis; assay: Antimicrobial activity against Mycobacterium smegmatis transformed with erm allele Mycobacterium abscessus isolate MC879-2 by broth microdilution method
[6] = system: Mycolicibacterium smegmatis; assay: Antimicrobial activity against Mycobacterium smegmatis transformed with erm allele Mycobacterium abscessus isolate MC879-2 preincubated with 2 ug/ml erythromycin for 20 to 24 hrs by broth microdilution method
[7] = system: Mycobacteroides abscessus; assay: Antimicrobial activity against Mycobacterium abscessus isolate MC879 at day 3 by broth microdilution method; settings: isolate MC879, 72 h
Outline: (§1)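 Clarithromycin MIC by broth microdilution following CLSI guidelines. Organisms were preincubated […], for 3 days before the assay. This allowed at least two generations, judged by the rise in turbidity. The MIC was read at the stated day, with incubation extended from day 3 to as long as 14 days.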

[8] = system: Mycobacteroides abscessus; assay: Antimicrobial activity against Mycobacterium abscessus isolate MC724 at day 3 by broth microdilution method; settings: isolate MC724, 72 h; outline: as §1
[9] = system: Mycobacteroides abscessus; assay: Antimicrobial activity against Mycobacterium abscessus isolate MC958 at day 7 by broth microdilution method; settings: isolate MC958, 168 h; outline: as §1
[10] = system: Mycobacteroides abscessus; assay: Antimicrobial activity against Mycobacterium abscessus isolate MC723 at day 7 by broth microdilution method; settings: isolate MC723, 168 h
Outline: (§2)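 Clinical M. abscessus isolates were preincubated for 3 days, either in medium alone or in clarithromycin or erythromycin at 0.01 to 1 μg/ml, allowing at least two generations of growth judged by turbidity. The clarithromycin MIC was then determined by CLSI-conforming broth microdilution, with plates read on day 3 and on extended incubation (days 5 to 14).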

[11] = system: Mycobacteroides abscessus; assay: Antimicrobial activity against Mycobacterium abscessus isolate MC719 at day 14 by broth microdilution method; settings: isolate MC719, 336 h
Outline: (§3)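 Clarithromycin MIC by broth microdilution following CLSI guidelines. Before testing, organisms were preincubated for 3 days in medium alone or in clarithromycin or erythromycin (0.01–1 μg/ml), long enough for at least two generations judged by turbidity increase. MICs were read on day 3 and again on extended incubation out to day 14.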

[12] = system: Mycobacteroides abscessus; assay: Antimicrobial activity against Mycobacterium abscessus isolate MC723 at day 3 preincubated with 0.1 ug/ml erythromycin for 3 days by broth microdilution method; outline: as §3
[13] = system: Mycobacteroides abscessus; assay: Antimicrobial activity against Mycobacterium abscessus isolate MC1028 at day 3 by broth microdilution method; settings: isolate MC1028, 72 h
Outline: (§4)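 Clarithromycin MIC by CLSI-conforming broth microdilution. Before testing, cultures were preincubated for 3 days, either in medium alone or in clarithromycin or erythromycin (tested range 0.01–1 μg/ml). Preincubation ran for at least two generations, judged by turbidity increase. Plates were read on day 3 and on extended incubation at days 5 to 14.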

[14] = system: Mycobacteroides abscessus; assay: Antimicrobial activity against Mycobacterium abscessus isolate MAB30 at day 5 by broth microdilution method; settings: isolate MAB30, 120 h; outline: as §4
[15] = system: Mycobacteroides abscessus; assay: Antimicrobial activity against Mycobacterium abscessus isolate MAB30 at day 9 by broth microdilution method; settings: isolate MAB30, 216 h; outline: as §4
[16] = system: Mycobacteroides abscessus; assay: Antimicrobial activity against Mycobacterium abscessus isolate MC1082 at day 9 by broth microdilution method; settings: isolate MC1082, 216 h; outline: as §4
[17] = system: Mycobacteroides abscessus; assay: Antimicrobial activity against Mycobacterium abscessus isolate MC1028 at day 14 by broth microdilution method; settings: isolate MC1028, 336 h; outline: as §4
[18] = system: Mycobacteroides abscessus; assay: Antimicrobial activity against Mycobacterium abscessus isolate MC1082 at day 14 by broth microdilution method; settings: isolate MC1082, 336 h; outline: as §4
[19] = system: Mycobacteroides abscessus; assay: Antimicrobial activity against Mycobacterium abscessus isolate MC1082 at day 5 preincubated with 0.1 ug/ml erythromycin for 3 days by broth microdilution method; outline: as §4
[20] = system: Mycobacteroides abscessus; assay: Antimicrobial activity against Mycobacterium abscessus isolate MAB30 at day 7 preincubated with 0.1 ug/ml erythromycin for 3 days by broth microdilution method; outline: as §4
[21] = system: Mycobacteroides abscessus; assay: Antimicrobial activity against Mycobacterium abscessus isolate MC958 at day 7 preincubated with 0.1 ug/ml erythromycin for 3 days by broth microdilution method
[22] = system: Mycobacteroides abscessus; assay: Antimicrobial activity against Mycobacterium abscessus isolate MC724 at day 7 preincubated with 0.1 ug/ml erythromycin for 3 days by broth microdilution method
Outline: (§5)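 To test inducible resistance, cultures were preincubated for 3 days in clarithromycin or erythromycin, within 0.01–1 μg/ml. The period was set so cultures passed at least two generations, judged by turbidity increase. Clarithromycin MIC was then determined by CLSI-conforming broth microdilution and read on the stated day, from day 3 up to 14.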

[23] = system: Mycobacteroides abscessus; assay: Antimicrobial activity against Mycobacterium abscessus isolate MC719 at day 9 preincubated with 0.1 ug/ml erythromycin for 3 days by broth microdilution method; outline: as §3
[24] = system: Mycobacteroides abscessus; assay: Antimicrobial activity against Mycobacterium abscessus isolate MC723 at day 9 preincubated with 0.1 ug/ml erythromycin for 3 days by broth microdilution method; outline: as §3
[25] = system: Mycobacteroides abscessus; assay: Antimicrobial activity against Mycobacterium abscessus isolate MAB30 at day 3 preincubated with 0.1 ug/ml for 3 days by broth microdilution method; outline: as §4
[26] = system: Mycobacteroides abscessus; assay: Antimicrobial activity against Mycobacterium abscessus isolate MC1082 at day 9 preincubated with 0.1 ug/ml for 3 days by broth microdilution method; outline: as §4
[27] = system: Mycobacteroides abscessus; assay: Antimicrobial activity against Mycobacterium abscessus isolate MC879-2 at day 3 by broth microdilution method; settings: isolate MC879-2, 72 h
[28] = system: Mycobacteroides abscessus; assay: Antimicrobial activity against Mycobacterium abscessus isolate MC1448 at day 3 by broth microdilution method; settings: isolate MC1448, 72 h; outline: as §4
[29] = system: Mycobacteroides abscessus; assay: Antimicrobial activity against Mycobacterium abscessus isolate MC879-2 at day 5 by broth microdilution method; settings: isolate MC879-2, 120 h
[30] = system: Mycobacteroides abscessus; assay: Antimicrobial activity against Mycobacterium abscessus isolate MC1448 at day 5 by broth microdilution method; settings: isolate MC1448, 120 h; outline: as §3
[31] = system: Mycobacteroides abscessus; assay: Antimicrobial activity against Mycobacterium abscessus isolate MC1448 at day 9 by broth microdilution method; settings: isolate MC1448, 216 h; outline: as §3
[32] = system: Mycobacteroides abscessus; assay: Antimicrobial activity against Mycobacterium abscessus isolate MC1448 at day 14 by broth microdilution method; settings: isolate MC1448, 336 h; outline: as §4
[33] = system: Mycobacteroides abscessus; assay: Antimicrobial activity against Mycobacterium abscessus isolate MC724 at day 3 preincubated with 0.1 ug/ml for 3 days by broth microdilution method; outline: as §5
[34] = system: Mycobacteroides abscessus; assay: Antimicrobial activity against Mycobacterium abscessus isolate MC720 at day 5 preincubated with 0.1 ug/ml for 3 days by broth microdilution method; outline: as §2
[35] = system: Mycobacteroides abscessus; assay: Antimicrobial activity against Mycobacterium abscessus isolate MC724 at day 5 preincubated with 0.1 ug/ml for 3 days by broth microdilution method; outline: as §2
[36] = system: Mycobacteroides abscessus; assay: Antimicrobial activity against Mycobacterium abscessus isolate MC719 at day 5 preincubated with 0.1 ug/ml erythromycin for 3 days by broth microdilution method; outline: as §2

## CC[C@H]1OC(=O)[C@H](C)[C@@H](O[C@H]2C[C@@](C)(OC)[C@@H](O)[C@H](C)O2)[C@H](C)[C@@H](O[C@@H]2O[C@H](C)C[C@H](N(C)C)[C@H]2O)[C@](C)(OC)C[C@@H](C)C(=O)[C@H](C)[C@@H](O)[C@]1(C)O [CLARITHROMYCIN]
[1]
  MIC: > 32 µg/mL
[2]
  MIC: > 32 µg/mL
[3]
  MIC: > 32 µg/mL
[4]
  MIC: 2 µg/mL (≈ 2.67 µM)
[5]
  MIC: 2 µg/mL (≈ 2.67 µM)
[6]
  MIC: 16 µg/mL
[7]
  MIC: ≤ 0.5 µg/mL
[8]
  MIC: ≤ 0.5 µg/mL
[9]
  MIC: 8 µg/mL (≈ 10.7 µM)
[10]
  MIC: 8 µg/mL (≈ 10.7 µM)
[11]
  MIC: > 32 µg/mL
[12]
  MIC: ≤ 0.5 µg/mL
[13]
  MIC: ≤ 0.5 µg/mL
[14]
  MIC: ≤ 0.5 µg/mL
[15]
  MIC: ≤ 0.5 µg/mL
[16]
  MIC: ≤ 0.5 µg/mL
[17]
  MIC: ≤ 0.5 µg/mL
[18]
  MIC: ≤ 0.5 µg/mL
[19]
  MIC: ≤ 0.5 µg/mL
[20]
  MIC: ≤ 0.5 µg/mL
[21]
  MIC: > 32 µg/mL
[22]
  MIC: > 32 µg/mL
[23]
  MIC: > 32 µg/mL
[24]
  MIC: > 32 µg/mL
[25]
  MIC: ≤ 0.5 µg/mL
[26]
  MIC: ≤ 0.5 µg/mL
[27]
  MIC: > 32 µg/mL
[28]
  MIC: > 32 µg/mL
[29]
  MIC: > 32 µg/mL
[30]
  MIC: > 32 µg/mL
[31]
  MIC: > 32 µg/mL
[32]
  MIC: > 32 µg/mL
[33]
  MIC: ≤ 0.5 µg/mL
[34]
  MIC: 4 µg/mL (≈ 5.35 µM)
[35]
  MIC: 4 µg/mL (≈ 5.35 µM)
[36]
  MIC: 4 µg/mL
